Bioassay records (PubChem)
procasp7 counter = counter-screen for procaspase-3 activators: activators of human procaspase-7; activation, % at 8.5 µM; recombinant procaspase-7, Ac-DEVD-pNA absorbance 405 nm; D23A/D198A/D206A triple mutant, cannot self-cleave; scale: DMSO 0, 5 µM enzyme 100; P55210; 330,000 compounds, 0.093% hits;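 active = percent activation above the screen-wide mean plus 3 SD, cut at about 25% in these data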
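Replicates: singlicate. Assay system: Procaspase-7 triple mutant (PC-7 D3A). Signal: 405 nm absorbance of p-nitroaniline. Times: 1 h preincubation, 2 h reaction. Buffer or medium: Zinc-free HEPES pH 7.4 with 300 mM NaCl, 0.01% Triton X-100. Also added: DEVD-pNA substrate. Benchmarks: DMSO wells as 0%, DMSO with 5 µM added PC-7 as 100%.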
pCIP destab = lowers stability of the mouse p/CIP coactivator protein; AID 1984; Q05BA5; 290,000 compounds, 0.01% hits; F442A p/CIP-EGFP cells, EGFP fluorescence, 16 h; decrease of EGFP signal, % at 10 µM;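 active = EGFP signal decrease of at least 30% at 10 µM or well 3 SD below plate mean, unless failing retest; inactive = the rest, including hits failing retest or dose response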
Rce1 inh = yeast Ras-converting enzyme inhibition; AID 2563; yeast membranes, quenched prenylated peptide cleavage fluorescence; Q03530; 290,000 compounds, 0.27% hits; calls only;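 active = fall in fluorescence gain of 50% or more versus controls, with final raw signal at or below 3038400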
Hep lipid drop = modulators of hepatic lipid droplet formation; AML12 mouse hepatocytes, oleate lipid droplets, BODIPY imaging; inhibition, % at 6.5 µM; 240,000 compounds, 0.4% hits; AID 1656;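 active = lipid droplet intensity inhibited by at least 50%, with more than 500 cells counted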
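Material – AML12 mouse liver cells · Also added – oleate loading, 100 µM · Compound dosing – 6.5 µM single-point dosing · Times – overnight treatment with compound plus oleate · Measured by – fluorescence imaging, 20x objective, two fields per well · Read-out – percent inhibition of filter-corrected integrated lipid droplet intensity per well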
procasp3 activ = activates human procaspase-3; 330,000 compounds, 0.11% hits; recombinant procaspase-3 D3A, Ac-DEVD-pNA absorbance 405 nm; activation, % at 8.5 µM; P42574;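 active = activation above the mean of all tested compounds plus 3 SD, cut at about 21% in these data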
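Test system: Procaspase-3 D3A mutant, all three cleavage aspartates alanine | Dosing: Single dose, 8.5 µM nominal compound, 0.8% DMSO | Schedule: 1 h preincubation, 2 h reaction | Technique: 405 nm absorbance of p-nitroaniline, reads at 0 and 120 min | Repeats: One well per compound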
FXN GAA850 act = frataxin GAA850 promoter activation; HEK293 lucGAA850 FXN promoter luciferase reporter, 24 h; percent of 10 µM SAHA response; activation, % at 6 µM; 360,000 compounds, 0.56% hits; AID 540364;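 active = activation above the average of all compounds screened plus 3 SD, cutoff fixed separately per campaign, cut at about 7.5% in these data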
Hep lipid conf = confirmation of inhibitors of hepatic lipid droplet formation; shares compounds with Hep lipid drop; AML12 mouse hepatocytes, BODIPY lipid droplet imaging; droplets induced with 100 µM oleic acid; inhibition, % at 5.2 µM; 870 compounds, 65% hits; AID 463183;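 active = inhibition of lipid droplet metric at least 50%, with more than 300 cells in each of four replicates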
AML12 cytotox = counter-screen for cytotoxicity in AML12 mouse hepatocytes | 870 compounds, 3% hits | DAPI nuclear morphology cytotoxicity imaging; active compounds read high; cells fed 100 µM oleate overnight | shares compounds with Hep lipid drop | z-score at 5 µM; in the data active = z-score above about 6.3;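 also: compound exposure lasted overnight at 37 °C before fixation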
AML12 tox ATP = AML12 hepatocyte cytotoxicity, confirmed | cytotoxicity, % at 50 µM | 530 tested, under 10 active | AID 463219 | shares compounds with Hep lipid drop | AML12 mouse hepatocyte viability, ATP luminescence; cells loaded with 100 µM oleic acid;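 active = cytotoxicity above 50% in each of four replicates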;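 also: compound exposure lasted overnight at 37 °C before the ATP read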
Each line names hits and unclear results; the compound was inactive in the other large screens (follow-up assays come after a bar, where shown). Sampled rows, rich in hits. Any-hit rate of the full collection: about 1.2%.

CCC1C(=O)N=C(SCC(=O)Nc2ccc(C)cc2)N(c2ccccc2)C1=O (centres undefined)	none
CN1C2=NCCN2C(=O)c2cc(Cl)ccc21	none
COc1ccc(N2CCN(C(=O)c3cc(=O)c4cc(C)c(C)cc4o3)CC2)cc1	none
COc1cnc(-c2cccc(C(F)(F)F)c2)c(NC(=O)c2cc3ccccc3s2)n1	none (no result: procasp7 counter, pCIP destab, Rce1 inh, Hep lipid drop, procasp3 activ)
CCc1nc2c(OCC3CCCCC3)cccn2c1N(C=O)Cc1ccc(OC)cc1	none (no result: procasp7 counter, pCIP destab, Rce1 inh, Hep lipid drop, procasp3 activ)
CS(=O)(=O)N(CC(=O)Nc1ccccc1Br)Cc1ccccc1	Hep lipid drop 56 | Hep lipid conf 67 | AML12 cytotox inactive | AML12 tox ATP inactive
Cc1cc(C)c2nc(SCC(=O)N3CC(=O)Nc4ccccc43)c(C#N)cc2c1	Hep lipid drop 163 | Hep lipid conf inactive | AML12 cytotox 22
Cc1ccc(-c2nnc(OCc3cccnc3)c3ccccc23)cc1	Hep lipid drop 67 | Hep lipid conf 86 | AML12 cytotox inactive | AML12 tox ATP inactive
CCOc1ccccc1NC(=O)N1CCCC1C(=O)Nc1ccc(-n2cnnn2)c(C)c1 (centres undefined)	Hep lipid drop 74 | Hep lipid conf 97 | AML12 cytotox inactive | AML12 tox ATP inactive
Oc1ccc(C=Nc2ccc(N3CCOCC3)cc2)c(O)c1	none
CC(C)c1ccc(NC(=O)CSc2nc3ccccc3nc2N2CCCC2)cc1	Hep lipid drop 70 | Hep lipid conf 105 | AML12 cytotox inactive | AML12 tox ATP inactive
OC[C@@H]1CN(Cc2ccc(Cl)cc2)C[C@H](n2cnc3c(NCc4ccc(F)cc4)ncnc32)O1	none (no result: procasp7 counter, pCIP destab, Rce1 inh, Hep lipid drop, procasp3 activ)
CSc1nc2ccccc2n1CC(=O)Nc1c(C)cccc1C	Hep lipid drop 54.7 | Hep lipid conf inactive | AML12 cytotox inactive
COc1ccc(N=NC2C(=O)N(c3ccccc3)N=C2C)cc1 (centres undefined)	Hep lipid drop 52 | Hep lipid conf 102 | AML12 cytotox inactive | AML12 tox ATP inactive
CCOc1cc2[nH]c(=S)n(CCC(=O)NC3CCCCC3)c(=O)c2cc1OCC	none (no result: procasp7 counter, pCIP destab, Rce1 inh, Hep lipid drop, procasp3 activ)
CCC(C)(C)NC(=O)C(c1ccc(OC)cc1)N(C(=O)CCC(=O)Nc1cc(C)on1)c1cccc(OC)c1 (centres undefined)	none
O=C(Nc1cccc2ccccc12)C1CCN(C(=O)NCc2ccccc2)CC1	none (no result: Hep lipid drop)
CCOc1ccccc1-c1cc(C(=O)N/N=C/c2ccc(O)c(OC)c2)c2ccccc2n1	Hep lipid drop 50 | Hep lipid conf 72 | AML12 cytotox inactive | AML12 tox ATP inactive
CCOc1ccccc1N=Nc1c(C)[nH]n(-c2ccccc2)c1=O	Hep lipid drop 76 | Hep lipid conf inactive | AML12 cytotox inactive
CSc1ccccc1C(=O)C1CCCN(C(=O)c2cccc(Cn3cccn3)c2)C1 (centres undefined)	none (no result: procasp7 counter, pCIP destab, Rce1 inh, Hep lipid drop, procasp3 activ)
COc1ccc(Br)cc1CNC(=O)CCCc1cn(C)c2ccccc12	Hep lipid drop 70 | Hep lipid conf 94 | AML12 cytotox inactive
COc1ccc(CNC(=O)c2ccc(-n3ccnc3)c3ccoc23)cc1OC	none (no result: procasp7 counter, pCIP destab, Rce1 inh, Hep lipid drop, procasp3 activ)
Cc1ccc(N2C(N)=C(C#N)C(c3cc(CN4CCOCC4)cs3)C3=C2CC(C)(C)CC3=O)cc1 (centres undefined)	Hep lipid drop 75 | Hep lipid conf 87 | AML12 cytotox inactive | AML12 tox ATP inactive
CCc1ccc(CNC(=O)CCCn2c(=O)c3cccn3c3cccnc32)cc1	none
COc1cc(C(=S)N2CCOCC2)cc(OC)c1OC(=O)c1ccccc1[N+](=O)[O-]	Hep lipid drop 56 | Hep lipid conf inactive | AML12 cytotox inactive
Cc1[nH]n(-c2ccccc2)c(=O)c1N=Nc1ccc(C(=O)O)cc1	Hep lipid drop 51.2 | Hep lipid conf inactive | AML12 cytotox inactive
CCOC(=O)c1cc(-c2ccc(F)cc2)n(CC(=O)NC(C)CC)c1C (centres undefined)	Hep lipid drop 70 | Hep lipid conf 66 | AML12 cytotox inactive | AML12 tox ATP inactive
Cc1cccc(Nc2nc(N)c([N+](=O)[O-])c(N3CCN(C)CC3)n2)c1	none
CCNc1nc(SC(C)C(=O)Nc2ccccc2)nc(N2CCOCC2)n1 (centres undefined)	none
CCc1ccc(NC(=O)C(C)OC(=O)c2ccc(N3CCCC3)c([N+](=O)[O-])c2)cc1 (centres undefined)	Hep lipid drop 92 | Hep lipid conf 107 | AML12 cytotox inactive
Cc1ccc(-n2cccc2/C=C2/NC(=O)N(CC(=O)Nc3cccc(C)c3)C2=O)cc1	Hep lipid drop 89.9 | Hep lipid conf 109.8 | AML12 cytotox inactive | AML12 tox ATP inactive
O=[N+]([O-])c1ccc(S(=O)(=O)CC(CN2CCCCC2)N2CCCCC2)cc1 (centres undefined)	none
COc1ccc(OC)c(CNC(=O)CCc2cn(C)c3ccccc23)c1	none
S=C(NN=C(c1ccccc1)c1ccccn1)N(Cc1ccccn1)Cc1ccccn1	none (no result: procasp7 counter, pCIP destab, Rce1 inh, Hep lipid drop, procasp3 activ)
C=C(C)Cn1c2ccc(NC(=O)NCCc3ccccc3)cc2c(=O)n1C	none (no result: procasp7 counter, pCIP destab, Rce1 inh, Hep lipid drop, procasp3 activ)
CC(C)(C)c1cc(NC(=O)Nc2ccc(Cl)cc2Cl)no1	Hep lipid drop 50.5 | Hep lipid conf inactive | AML12 cytotox inactive
CCOc1ccc(S(=O)(=O)N2CCC(C(=O)NCCN3CCOCC3)CC2)cc1C	none
Cc1cccc(Nc2ncnc3ccccc23)c1	Hep lipid drop 66 | Hep lipid conf 53 | AML12 cytotox 13
CCCCCc1cc(=O)oc2c(C(CCN3CCCC(C)C3)c3ccc(N(C)C)cc3)c(OC)cc(OC)c12 (centres undefined)	Hep lipid drop 62 | Hep lipid conf inactive | AML12 cytotox inactive
COc1ccc(NC(=O)c2ccccc2[N+](=O)[O-])cc1	none
COc1c(O)ccc(/C=N\NC(=O)c2ccc3c(c2)OCO3)c1[N+](=O)[O-]	none
